M5 antag – antagonists of human muscarinic M5 receptor (CHRM5). AID 624040. CHO-hM5 cells, Fluo-8 calcium fluorescence, ACh EC80. inhibition, % at 3 µM. 0.59% of 360,000 active;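 active means inhibition above a per-plate cutoff, the mean of that plate's test compounds plus 3 SD, cut at about 27% in these data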;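 further: 0% = acetylcholine EC80 with DMSO and 100% = DMSO without agonist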
Target sequence (P08912 whole entry, looked up): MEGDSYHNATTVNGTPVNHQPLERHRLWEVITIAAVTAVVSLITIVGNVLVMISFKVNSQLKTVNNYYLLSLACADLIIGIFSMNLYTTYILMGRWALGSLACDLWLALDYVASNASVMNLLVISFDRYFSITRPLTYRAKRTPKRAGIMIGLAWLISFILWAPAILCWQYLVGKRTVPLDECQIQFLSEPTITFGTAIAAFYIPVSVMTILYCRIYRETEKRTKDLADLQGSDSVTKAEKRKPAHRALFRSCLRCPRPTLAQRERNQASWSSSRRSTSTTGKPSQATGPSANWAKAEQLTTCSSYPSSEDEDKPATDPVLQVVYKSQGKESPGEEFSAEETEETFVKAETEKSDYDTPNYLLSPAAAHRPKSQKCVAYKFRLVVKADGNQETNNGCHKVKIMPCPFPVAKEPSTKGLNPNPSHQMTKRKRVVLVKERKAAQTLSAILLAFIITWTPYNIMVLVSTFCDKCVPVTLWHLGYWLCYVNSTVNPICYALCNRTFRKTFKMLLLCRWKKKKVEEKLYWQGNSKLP
CHRM4 PAM – potentiates acetylcholine response at human M4 receptor; CHO-K1 hM4/Gqi5, Fluo-8 calcium fluorescence, ACh EC20; 0% = ACh EC20, 100% = maximal ACh; activation, % at 3 µM; AID 624126; 0.4% of 360,000 active; P08173;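 active means activation above its plate's cutoff, the mean activation of sample wells plus 3 SD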
M5 ag – agonists of human muscarinic M5 receptor (CHRM5); P08912; AID 624037; 0.19% of 360,000 active; CHO-K1 hM5 cells, Fluo-8 calcium fluorescence; 0% DMSO wells, 100% maximal acetylcholine response; activation, % at 3 µM;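 active means activation above the run's mean over test compounds plus 3 SD, cut at about 23% in these data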;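 further: signal is peak over basal fluorescence ratio across the kinetic read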
CHRM5 PAM – potentiates acetylcholine response at human M5 receptor; CHO-K1 hM5, Fluo-8 calcium, ACh EC20 PAM; 0% = ACh EC20, 100% = ACh EC100; activation, % at 3 µM; 0.3% of 360,000 active;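 active means activation above the run cutoff, the mean activation of all test compounds plus 3 SD, cut at about 18% in these data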
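System: CHO-K1 cell line with stable human muscarinic M5 receptor expression | Also added: EC20 acetylcholine as agonist stimulus | Compound: One concentration, 3 µM final (nominal) | Timing: Fluo-8 loading 80 min at 37 °C plus 30 min room temperature | Measured by: Fluo-8 calcium dye fluorescence, kinetic read | Read-out basis: % activation, ACh-normalized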
CHRM4 antagonist – blocks acetylcholine activation of human M4 receptor; inhibition, % at 3 µM; 0.73% of 360,000 active; P08173; AID 624125; CHO-hM4 cells, ACh EC80, Fluo-8 calcium fluorescence;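 active means inhibition above its plate's cutoff, the mean inhibition of sample wells plus 3 SD, cut at about 27% in these data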;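 further: 0% = acetylcholine EC80 with DMSO and 100% = DMSO without agonist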
CHRM4 agonist – agonists of human muscarinic M4 receptor (CHRM4). P08173. CHO-K1 hM4/Gqi5, Fluo-8 calcium fluorescence; vehicle 0%, full acetylcholine response 100%. activation, % at 3 µM. 0.14% of 360,000 active. AID 624127;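 active means activation above the run mean over all test wells plus 3 SD, cut at about 32% in these data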;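 further: peak over basal fluorescence ratio per well then scaled between controls; 0% = DMSO wells and 100% = acetylcholine at EC100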
Starred values were filed as active, the others as inactive. Only some compounds are listed: those with a hit (about 1.8% of all), similar ones and a draw of the others.

For COCCn1c(SCC(=O)Nc2ccc(NC(=O)c3ccco3)c(OC)c2)nc2ccccc2c1=O the results were M5 antag 5, CHRM4 PAM 20*, M5 ag 1, CHRM5 PAM -15, CHRM4 antagonist -15 and CHRM4 agonist 1.
`CCOc1ccc(Cl)cc1S(=O)(=O)N1CCC(C(=O)NCc2ccncc2)CC1` gave M5 antag 7, CHRM4 PAM -7, M5 ag -4, CHRM5 PAM 0, CHRM4 antagonist 11 and CHRM4 agonist 3.
O=C(c1ccccc1)N1CCCc2ccccc21 was read as M5 antag -11, CHRM4 PAM 1, M5 ag -2, CHRM5 PAM 10, CHRM4 antagonist -2 and CHRM4 agonist 1.
`C=CCC[C@@H](Cc1ccc(F)cc1)C(=O)OC[C@@H]1CCCN1C(=O)[C@@H](CC=C)CC(=O)N[C@@H](CO)Cc1ccccc1` gave M5 antag 11, CHRM4 PAM -4, M5 ag -2, CHRM5 PAM -7, CHRM4 antagonist 6 and CHRM4 agonist 4.
`Cc1cc(/C=C\c2ccc3cc(N(C)C)ccc3[n+]2C)c(C)n1-c1ccccc1` gave M5 antag 40*, CHRM4 PAM -19, M5 ag 10, CHRM5 PAM -17, CHRM4 antagonist 45* and CHRM4 agonist 20.
Screening CCCCOC(=O)CCc1c(C)[nH]c(=O)c(C#N)c1C returned M5 antag -3, CHRM4 PAM 26*, M5 ag -1, CHRM5 PAM 8, CHRM4 antagonist -2 and CHRM4 agonist 1.
`CC(C)(C)NC(=O)C(c1ccccn1)N(C(=O)c1csnn1)C1CCCCC1` (centres undefined) gave M5 antag -8, CHRM4 PAM 4, M5 ag 0, CHRM5 PAM 9, CHRM4 antagonist 2 and CHRM4 agonist 1.
For COC(=O)/C=C1\OCc2ccc(C)cc21 the results were M5 antag -18, CHRM4 PAM 7, M5 ag 4, CHRM5 PAM 19*, CHRM4 antagonist -5 and CHRM4 agonist 0.
`CC(C)CC(NC=C1C(=O)OC(C)(C)OC1=O)C(=O)O` (centres undefined) gave M5 antag -3, CHRM4 PAM 21*, M5 ag -5, CHRM5 PAM 0, CHRM4 antagonist -1 and CHRM4 agonist 0.
Screening CSc1ccc(CN2CCC(Cc3ccccc3)CC2)cc1 returned M5 antag 1, CHRM4 PAM -18, M5 ag -25, CHRM5 PAM -15, CHRM4 antagonist 28* and CHRM4 agonist 1.
`O=C(/C=C/c1ccccc1)CC(O)(c1ccccc1)C(F)(F)F` (centres undefined) gave M5 antag 7, CHRM4 PAM -27, M5 ag -7, CHRM5 PAM -5, CHRM4 antagonist 31* and CHRM4 agonist -2.
For CCc1ccc(CNC(=O)c2ccc3c(c2)NC(=O)C(N2CCOCC2)S3)cc1 (centres undefined) the results were M5 antag -10, CHRM4 PAM 5, M5 ag 2, CHRM5 PAM 13, CHRM4 antagonist 0 and CHRM4 agonist 6.
CCCCC(=O)N(C)c1c(CC)nc2c(OCc3ccc(C(F)(F)F)cc3)cccn12 was read as M5 antag 3, CHRM4 PAM -6, M5 ag -3, CHRM5 PAM -13, CHRM4 antagonist -13 and CHRM4 agonist -1.
Screening COc1ccc(-n2c(-c3ccc(Cl)cc3)c[n+]3c2CCc2ccccc2-3)cc1 returned M5 antag 11, CHRM4 PAM -14, M5 ag -10, CHRM5 PAM -4, CHRM4 antagonist 24 and CHRM4 agonist 1.
`O=C(Nc1ccc(F)cc1)Nc1ccc(N2CCCC2)c(S(=O)(=O)Nc2ccccc2Cl)c1` gave M5 antag 29*, CHRM4 PAM -12, M5 ag 3, CHRM5 PAM -14, CHRM4 antagonist 18 and CHRM4 agonist 12.
`O=C(O)CCCn1ccc2cc(S(=O)(=O)N3CCCC3)ccc21` gave M5 antag 11, CHRM4 PAM 7, M5 ag -6, CHRM5 PAM -4, CHRM4 antagonist -1 and CHRM4 agonist 4.
For COc1ccc(CC(=O)OCC(=O)Nc2ncc(Cl)cc2Cl)cc1OC the results were M5 antag 5, CHRM4 PAM 11, M5 ag 2, CHRM5 PAM 15, CHRM4 antagonist 27* and CHRM4 agonist 2.
COc1cc(/C=C/C(=O)O)cc(S(=O)(=O)NC2CCCC2)c1OC was read as M5 antag 5, CHRM4 PAM -52, M5 ag -2, CHRM5 PAM -6, CHRM4 antagonist 98* and CHRM4 agonist -2.
Screening O=S(=O)(NCC1CCC(NS(=O)(=O)c2c(F)cccc2F)CC1)c1ccc2c(c1)OCCO2 (centres undefined) returned M5 antag 6, CHRM4 PAM 11, M5 ag 4, CHRM5 PAM -2, CHRM4 antagonist 8 and CHRM4 agonist 5.
`Cn1cc(-c2ccc3c(c2)OCO3)c2ccccc21` gave M5 antag -13, CHRM4 PAM 4, M5 ag 0, CHRM5 PAM 6, CHRM4 antagonist -3 and CHRM4 agonist -1.
COc1ccc(C[C@@H]2CN3C(=NC[C@@H]3Cc3ccc(O)cc3)N2C[C@H](C)NC(=O)CCC2CCCCC2)cc1 was read as M5 antag 5, CHRM4 PAM -13, M5 ag -12, CHRM5 PAM -13, CHRM4 antagonist 28* and CHRM4 agonist -1.
`COc1c2ccc(OCC/C(C)=C/C(=O)C=C(C)C)cc2nc2occc12` gave M5 antag -4, CHRM4 PAM 10, M5 ag 2, CHRM5 PAM 20*, CHRM4 antagonist -15 and CHRM4 agonist 2.
Screening O=C(NC1CCCCC1)C(c1ccccc1)N1CCCC1 (centres undefined) returned M5 antag 12, CHRM4 PAM -17, M5 ag -13, CHRM5 PAM -29, CHRM4 antagonist 46* and CHRM4 agonist 0.
For Cc1ccc2nc(-c3ccc(Cl)cc3)c(Cc3cccc(Cl)c3)n2c1 the results were M5 antag 1, CHRM4 PAM -4, M5 ag -6, CHRM5 PAM -20, CHRM4 antagonist -3 and CHRM4 agonist -1.
CCOc1cccc(OCCCCN2CCCCC2)c1 was read as M5 antag 6, CHRM4 PAM -28, M5 ag -8, CHRM5 PAM -10, CHRM4 antagonist 57* and CHRM4 agonist 0.
C[C@@H]1CC[C@]2(O[C@H](CCO)C[C@@H](O)[C@@H]2O)O1 was read as M5 antag -2, CHRM4 PAM 14, M5 ag 4, CHRM5 PAM 25*, CHRM4 antagonist -2 and CHRM4 agonist -1.

High-throughput results from PubChem.
